ChEMBL document CHEMBL4052683, “The discovery of benzoxazine sulfonamide inhibitors of NaV1.7: Tools that bridge efficacy and target engagement” (Bioorg Med Chem Lett, 2017)
Calls of active or inactive are those of the source. No cut-off for these calls is given here.

What was measured:
[1] = Volume of distribution in rat at 0.5 mg/kg, iv by LC-MS/MS method; type: ADME, organism-based; conditions: in vivo
[2] = Half life in mouse at 30 mg/kg, po by LC-MS/MS method; type: ADME, organism-based; conditions: in vivo
Plasma [3] = assay: Plasma concentration in C57BL/6 mouse model of histamine-induced pruritus at 30 mg/kg, po; type: ADME, organism-based; conditions: in vivo
Procedure, shortened: (§1)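 Male C57BL/6 mice got 30, 60 or 100 mg/kg PO in 30% hydroxypropyl β-cyclodextrin, pH 10.0, 120 min before the test. Histamine (8.15mM) was given intradermally to the nape of the neck just before testing, and scratch bouts were counted over 0–30 min. Diphenhydramine 30 mg/kg PO in water, 90 min before, served as control. Unbound plasma concentrations were measured.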

[4] = Half life in rat at 0.5 mg/kg, iv by LC-MS/MS method; type: ADME, organism-based; conditions: in vivo
Procedure, shortened: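 Male rats got 0.5 mg/kg IV as a DMSO solution. Unbound clearance was taken as rat clearance divided by the unbound fraction from equilibrium dialysis.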

[5] = Cmax in rat at 10 mg/kg, po by LC-MS/MS method; type: ADME, organism-based; design: dose 10 mg/kg, route oral; conditions: in vivo
[6] = Ratio of unbound plasma concentration in C57BL/6 mouse model of histamine-induced pruritus at 60 mg/kg, po to IC50 for mouse Nav1.7 by whole cell voltage clamp method
Procedure, shortened: (§2)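 The formalin arm received 2% formalin subcutaneously into the dorsal hind paw, and total phase II licking and lifting was scored. The pruritus arm was dosed 120 min before histamine (8.15mM, intradermal, nape of neck), and scratch bouts were counted over 0-30 min. Unbound plasma concentration was determined at each dose.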

[7] = target: Histamine H2 receptor (Homo sapiens) (UniProt P25021); assay: Displacement of [125I]APT from human recombinant histamine H2 receptor expressed in CHO cells at 10 uM by radioligand displacement assay; type: cell-based
Mus musculus [8] = assay: Analgesic activity in C57BL/6 mouse model of formalin-induced nociception behavior assessed as reduction in formalin-evoked paw lifting/licking at 30 to 100 mg/kg, po; type: functional, organism-based
Procedure, shortened: (§3)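 Male C57BL/6 mice got 30, 60 or 100 mg/kg PO in 30% (w/v) hydroxypropyl β-cyclodextrin in water, pH 10.0 with KOH. Formalin (2%) was injected subcutaneously into the dorsal hind paw, and total phase II paw licking and lifting were scored. Morphine sulfate 3 mg/kg SC served as control. Unbound plasma concentration was divided by the mouse NaV1.7 IC50.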

[9] = Ratio of unbound plasma concentration in C57BL/6 mouse model of histamine-induced pruritus at 100 mg/kg, po to IC50 for mouse Nav1.7 by whole cell voltage clamp method; procedure, shortened: as §2
[10] = Protein binding in rat plasma at 5 uM by ultracentrifugation and LC-MS/MS method; type: ADME, cell-free; conditions: read-out: PPB (converted)
Rattus norvegicus [11] = assay: Unbound clearance in rat at 0.5 mg/kg, iv by LC-MS/MS method; type: ADME, organism-based; conditions: in vivo
Procedure, shortened: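 Male rats given 0.5 mg/kg intravenously as a solution in DMSO. Unbound clearance was calculated as rat clearance divided by unbound fraction, with unbound fraction determined by equilibrium dialysis.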

Rattus norvegicus [12] = assay: Analgesic activity in Sprague-Dawley rat model of formalin-induced nociception behavior assessed as reduction in formalin-evoked paw flinching at 10 mg/kg, po; type: functional
Procedure, shortened: (§4)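 Sprague Dawley rats got 10, 30 or 100 mg/kg PO in 30% (w/v) hydroxypropyl β-cyclodextrin, pH 10.0 with KOH. Total phase II formalin-induced flinches were counted. Morphine sulfate 2 mg/kg SC served as control. Unbound plasma levels were measured and compared with the rat NaV1.7 IC50.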

[13] = AUC (infinity) in rat at 10 mg/kg, po by LC-MS/MS method; type: ADME, organism-based; design: dose 10 mg/kg, route oral, time infinity; conditions: in vivo
[14] = Ratio of unbound plasma concentration in C57BL/6 mouse model of formalin-induced nociception behavior at 30 mg/kg, po to IC50 for mouse Nav1.7 by whole cell voltage clamp method; procedure, shortened: as §3
Plasma [15] = assay: Unbound plasma concentration in C57BL/6 mouse model of histamine-induced pruritus at 100 mg/kg, po; type: ADME, organism-based; conditions: in vivo; procedure, shortened: as §2
Plasma [16] = assay: Unbound plasma concentration in Sprague-Dawley rat model of formalin-induced nociception behavior at 10 mg/kg, po; type: ADME, organism-based; conditions: in vivo
Procedure, shortened: (§5)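 Total phase II formalin-induced flinches were scored. Unbound plasma concentration was determined at each dose and related to the rat NaV1.7 IC50.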

[17] = Clearance in pooled human liver microsomes at 1 uM in presence of NADPH by LC-MS/MS method; type: ADME, microsome; conditions: read-out: CLH
[18] = Cmax in mouse at 30 mg/kg, po by LC-MS/MS method; type: ADME, organism-based; design: dose 30 mg/kg, route oral; conditions: in vivo
[19] = Protein binding in mouse plasma at 5 uM by ultracentrifugation and LC-MS/MS method; type: ADME, cell-free; conditions: read-out: PPB (converted)
Plasma [20] = assay: Plasma concentration in C57BL/6 mouse model of histamine-induced pruritus at 100 mg/kg, po; type: ADME, organism-based; conditions: in vivo; procedure, shortened: as §1
Plasma [21] = assay: Plasma concentration in Sprague-Dawley rat model of formalin-induced nociception behavior at 100 mg/kg, po; type: ADME, organism-based; conditions: in vivo; procedure, shortened: as §4
[22] = target: Sodium channel protein type 10 subunit alpha (Rattus norvegicus, UniProt Q62968); assay: Inhibition of NaV1.8 in rat DRG neurons assessed as reduction in tetrodotoxin-resistant sodium channel currents at holding potential of -140 mV by manual patch clamp electrophysiology assay
Mus musculus [23] = assay: Analgesic activity in C57BL/6 mouse model of formalin-induced nociception behavior assessed as reduction in formalin-evoked paw lifting/licking at 100 mg/kg, po; type: functional; procedure, shortened: as §3
Mus musculus [24] = assay: Anti-pruritic activity in C57BL/6 mouse model of histamine-induced pruritus assessed as reduction in histamine-induced scratching at 30 mg/kg, po dosed 120 mins before test; type: functional; procedure, shortened: as §1
Rattus norvegicus [25] = assay: Analgesic activity in Sprague-Dawley rat model of formalin-induced nociception behavior assessed as reduction in formalin-evoked paw flinching at 100 mg/kg, po; type: functional; procedure, shortened: as §4
[26] = Unbound fraction in mouse plasma at 5 uM by ultracentrifugation and LC-MS/MS method; type: ADME, cell-free
Plasma [27] = assay: Unbound plasma concentration in C57BL/6 mouse model of formalin-induced nociception behavior at 100 mg/kg, po; type: ADME, organism-based; conditions: in vivo; procedure, shortened: as §2
Plasma [28] = assay: Plasma concentration in C57BL/6 mouse model of formalin-induced nociception behavior at 30 mg/kg, po; type: ADME, organism-based; conditions: in vivo; procedure, shortened: as §3
Plasma [29] = assay: Plasma concentration in C57BL/6 mouse model of histamine-induced pruritus at 60 mg/kg, po; type: ADME, organism-based; conditions: in vivo; procedure, shortened: as §1
[30] = Tmax in rat at 10 mg/kg, po by LC-MS/MS method; type: ADME, organism-based; conditions: in vivo
Rattus norvegicus [31] = assay: Analgesic activity in Sprague-Dawley rat model of formalin-induced nociception behavior assessed as reduction in formalin-evoked paw flinching at 10 to 100 mg/kg, po; type: functional, organism-based; procedure, shortened: as §4
[32] = Apparent permeability in MDCK vector control cells at 5 uM; conditions: dog
Plasma [33] = assay: Plasma concentration in Sprague-Dawley rat model of formalin-induced nociception behavior at 30 mg/kg, po; type: ADME, organism-based; conditions: in vivo; procedure, shortened: as §4
Plasma [34] = assay: Unbound plasma concentration in Sprague-Dawley rat model of formalin-induced nociception behavior at 100 mg/kg, po; type: ADME, organism-based; conditions: in vivo; procedure, shortened: as §5
Plasma [35] = assay: Unbound plasma concentration in C57BL/6 mouse model of histamine-induced pruritus at 60 mg/kg, po; type: ADME, organism-based; conditions: in vivo; procedure, shortened: as §2

Chain of Sodium channel protein type 10 subunit alpha (Q62968 whole entry): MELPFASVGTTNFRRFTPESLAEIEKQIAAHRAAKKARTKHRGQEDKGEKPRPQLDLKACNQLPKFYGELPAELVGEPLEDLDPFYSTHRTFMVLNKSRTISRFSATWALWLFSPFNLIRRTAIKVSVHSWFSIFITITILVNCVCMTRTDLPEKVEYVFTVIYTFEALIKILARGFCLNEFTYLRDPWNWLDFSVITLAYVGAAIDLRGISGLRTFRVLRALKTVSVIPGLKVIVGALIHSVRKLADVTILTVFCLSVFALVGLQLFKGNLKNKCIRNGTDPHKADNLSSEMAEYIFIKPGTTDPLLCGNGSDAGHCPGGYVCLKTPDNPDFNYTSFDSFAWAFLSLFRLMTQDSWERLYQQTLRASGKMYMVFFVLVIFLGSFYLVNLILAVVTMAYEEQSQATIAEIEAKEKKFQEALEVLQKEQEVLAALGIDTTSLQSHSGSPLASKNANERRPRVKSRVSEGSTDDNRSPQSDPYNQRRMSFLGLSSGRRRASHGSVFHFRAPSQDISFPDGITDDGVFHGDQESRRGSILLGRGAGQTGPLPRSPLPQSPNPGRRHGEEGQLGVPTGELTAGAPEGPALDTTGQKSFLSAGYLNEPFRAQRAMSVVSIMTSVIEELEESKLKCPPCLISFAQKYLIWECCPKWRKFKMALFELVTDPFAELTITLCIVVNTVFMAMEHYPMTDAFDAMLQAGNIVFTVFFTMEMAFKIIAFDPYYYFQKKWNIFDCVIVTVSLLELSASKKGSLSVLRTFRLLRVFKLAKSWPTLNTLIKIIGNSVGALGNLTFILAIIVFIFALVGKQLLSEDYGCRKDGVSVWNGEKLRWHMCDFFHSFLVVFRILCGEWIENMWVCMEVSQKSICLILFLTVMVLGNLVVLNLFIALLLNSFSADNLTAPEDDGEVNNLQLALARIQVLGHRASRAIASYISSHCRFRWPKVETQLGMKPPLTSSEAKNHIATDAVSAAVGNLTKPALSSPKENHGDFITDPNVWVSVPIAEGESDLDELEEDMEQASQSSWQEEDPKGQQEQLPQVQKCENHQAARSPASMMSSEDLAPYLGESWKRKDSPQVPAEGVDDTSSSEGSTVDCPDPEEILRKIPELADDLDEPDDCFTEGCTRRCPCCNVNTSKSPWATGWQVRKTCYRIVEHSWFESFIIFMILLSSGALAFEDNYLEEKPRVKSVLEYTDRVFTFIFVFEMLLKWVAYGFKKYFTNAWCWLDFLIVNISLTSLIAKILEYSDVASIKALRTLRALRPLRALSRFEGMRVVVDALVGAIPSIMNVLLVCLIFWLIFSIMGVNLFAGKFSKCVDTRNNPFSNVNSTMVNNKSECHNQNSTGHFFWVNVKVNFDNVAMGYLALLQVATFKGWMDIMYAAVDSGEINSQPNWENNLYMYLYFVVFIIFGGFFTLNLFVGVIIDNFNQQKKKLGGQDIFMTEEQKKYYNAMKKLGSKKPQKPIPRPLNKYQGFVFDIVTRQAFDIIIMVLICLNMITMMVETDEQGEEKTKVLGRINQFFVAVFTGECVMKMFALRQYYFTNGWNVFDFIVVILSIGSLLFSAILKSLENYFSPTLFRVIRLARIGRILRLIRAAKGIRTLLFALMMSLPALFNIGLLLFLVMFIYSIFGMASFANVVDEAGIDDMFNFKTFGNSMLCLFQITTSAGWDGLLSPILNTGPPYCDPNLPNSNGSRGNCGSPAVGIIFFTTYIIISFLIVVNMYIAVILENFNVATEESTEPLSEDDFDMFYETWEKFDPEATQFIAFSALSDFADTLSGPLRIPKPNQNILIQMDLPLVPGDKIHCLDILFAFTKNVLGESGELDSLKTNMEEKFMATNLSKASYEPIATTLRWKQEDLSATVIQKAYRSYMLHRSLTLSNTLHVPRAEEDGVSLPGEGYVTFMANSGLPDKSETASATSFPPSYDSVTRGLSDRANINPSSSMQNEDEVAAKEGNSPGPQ
Chain of Histamine H2 receptor (Homo sapiens) (P25021 whole entry): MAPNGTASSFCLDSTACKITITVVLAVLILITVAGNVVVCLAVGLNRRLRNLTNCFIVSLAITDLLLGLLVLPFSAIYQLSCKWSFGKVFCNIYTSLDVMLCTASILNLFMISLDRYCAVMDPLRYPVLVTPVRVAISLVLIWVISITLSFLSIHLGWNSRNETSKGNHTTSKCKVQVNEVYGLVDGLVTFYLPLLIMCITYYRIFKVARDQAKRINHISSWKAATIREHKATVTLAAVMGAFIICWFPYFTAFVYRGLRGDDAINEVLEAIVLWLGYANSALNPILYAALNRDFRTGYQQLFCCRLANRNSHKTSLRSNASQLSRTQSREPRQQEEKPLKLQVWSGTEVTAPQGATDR

Vd [1]: 2.5 L/kg | half-life [2]: 7.1 h | concentration (Plasma [3]): 61 µM | half-life [4]: 3.6 h | Cmax [5]: 0.95 to 0.99 µM | inhibition [7]: inactive | fraction unbound at 5 µM [10]: 0.015 | CL free (Rattus norvegicus [11]): 650 mL/min/kg | AUC(0-inf) [13]: 20 µM·h | Cp(f) (Plasma [15]): 0.68 µM | Cp(f) (Plasma [16]): 0.027 µM | microsomal CLint at 1 µM [17]: < 14 µL/min/mg | Cmax [18]: 58 µM | fraction unbound at 5 µM [19]: 0.006 | concentration (Plasma [20]): 113 µM | concentration (Plasma [21]): 11 µM | fraction unbound at 5 µM [26]: 0.006 | Cp(f) (Plasma [27]): 0.92 µM | concentration (Plasma [28]): 51 µM | concentration (Plasma [29]): 109 µM | Tmax [30]: 6.7 h | Papp at 5 µM [32]: 19 ×10⁻⁶ cm/s | concentration (Plasma [33]): 4.2 µM | Cp(f) (Plasma [34]): 0.18 µM | Cp(f) (Plasma [35]): 0.66 µM
SMILES: N#Cc1cc(C(F)(F)F)ccc1N1CCOc2cc(S(=O)(=O)Nc3nccs3)c(F)cc21
Ratio [6]: 10 | inhibition (Mus musculus [8]): Dose-dependent effect | Ratio [9]: 11 | MPE (Rattus norvegicus [12]): 17% | Ratio [14]: 5 | IC50 [22]: > 30 µM | MPE (Mus musculus [23]): 77% | MPE (Mus musculus [24]): 37% | MPE (Rattus norvegicus [25]): 70% | inhibition (Rattus norvegicus [31]): Dose-dependent effect
